The results in this text go back to ChEMBL document CHEMBL1142728, “Design and optimization of tricyclic phtalimide analogues as novel inhibitors of HIV-1 integrase” (J Med Chem, 2005).

For assay [1], the system named is Human immunodeficiency virus 1. In words: Log of cytotoxic concentration against human immunodeficiency virus type 1 using cell-based replication assay in MT-4 cells. In kind it is functional, MT4. In a few lines: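 Mock-infected MT4 cells (150 000 cells/mL) get the same compound concentration range and are incubated 3 days at 37 °C, 5% CO2, in parallel with the HIV-infected cultures. Toxicity is scored as reduced GFP reporter expression. CC50/pCC50 come from dose-response curves of percent inhibition.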

In assay [2] the test system is Human immunodeficiency virus 1. In words: Log of effective concentration against human immunodeficiency virus type 1 using cell-based replication assay in MT-4 cells. As to conditions: Human immunodeficiency virus 1, MT4. In kind it is functional, organism-based. In a few lines:
(§1)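 MT4 cells (150 000 cells/mL) infected with HIV-1/LAI wild type at 200 CCID50, with serial compound concentrations in 384-well format. Replication is read as GFP expression driven by HIV-tat acting on an LTR-GFP reporter. Incubation 3 days at 37 °C, 5% CO2. EC50/pEC50 are taken from dose-response curves of percent inhibition.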

Assay [3] deals with T1, Human immunodeficiency virus type 1 integrase (Human immunodeficiency virus 1, UniProt Q7ZJM1). In words: Log of inhibitory concentration against human immunodeficiency virus type 1 integrase. The gist of the method: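 Strand transfer ELISA using recombinant His-tagged HIV-1 integrase expressed in E. coli BL21(DE3). 20 nM biotinylated processed viral DNA substrate is preincubated with 300 nM integrase for 5 min at 37 °C. Serial compound dilutions and 50 nM target DNA are then added in 20 mM Hepes pH 7.5, 25 mM NaCl, 5 mM MnCl2, 2 mM DTT, 50 µg/mL BSA and incubated 2 h at 37 °C. Products are captured on streptavidin plates, detected with anti-FITC peroxidase antibody and read by chemiluminescence.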

For assay [4], the target named is T1, Human immunodeficiency virus type 1 integrase. In words: Inhibitory concentration against human immunodeficiency virus type 1 integrase.
The test system of assay [5] is Human immunodeficiency virus 1. The assay is described as follows: Effective concentration against human immunodeficiency virus type 1 using cell-based replication assay in MT-4 cells. The settings on record: Human immunodeficiency virus 1, MT4. In kind it is functional, organism-based. In a few lines: as §1

SMILES strings stand for the structures. Bounds are passed on as bounds.

T1 sequence (Q7ZJM1 whole entry): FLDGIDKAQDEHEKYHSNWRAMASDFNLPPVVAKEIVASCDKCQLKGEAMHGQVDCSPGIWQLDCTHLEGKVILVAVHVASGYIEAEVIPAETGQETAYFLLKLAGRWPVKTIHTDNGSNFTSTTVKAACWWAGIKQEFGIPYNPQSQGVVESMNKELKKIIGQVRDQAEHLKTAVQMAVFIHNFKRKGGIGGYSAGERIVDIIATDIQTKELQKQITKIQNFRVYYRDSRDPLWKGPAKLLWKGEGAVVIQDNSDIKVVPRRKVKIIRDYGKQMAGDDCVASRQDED

In assay [1], `COc1ccc(CN2C(=O)c3c(c(O)c4nccnc4c3O)C2=O)cc1` gave a pCC50 of 4.64. The midpoint of the response in assay [2], the EC50, lay at 3.63 µM. In addition, half-maximal inhibition in assay [3] (IC50) was put at 0.562 µM.
Taken in the same sequence, the figures for `O=C1c2c(c(O)c3nccnc3c2O)C(=O)N1Cc1cccc(-c2ccccc2F)c1` were 4.82, 13.2 µM and 0.501 µM.
Molecule `O=C1c2c(c(O)c3nccnc3c2O)C(=O)N1Cc1ccc(-c2ccccc2F)cc1` registered a pCC50 in assay [1] of 4.83. This molecule gave an EC50 in assay [2] of 14.8 µM. The IC50 in assay [3] is 1 µM.
As for `O=C1c2c(c(O)c3nccnc3c2O)C(=O)N1CCc1ccc2c(c1)OCO2`, a half-maximal effect in assay [2] (EC50) was put at 11 µM. This molecule also gave an IC50 in assay [3] of 1.41 µM.
The molecule `O=C(c1ccccc1)N1CCC(N2C(=O)c3c(c(O)c4nccnc4c3O)C2=O)CC1` yielded a pCC50 in assay [1] below 4.49. This molecule showed an EC50 in assay [2] above 32.4 µM. In addition, in assay [3], half-maximal inhibition (IC50) required 2.4 µM.
For the molecule `COc1ccc(CN2C(=O)c3c(c(O)c4nccnc4c3O)C2=O)c(OC)c1`, the pCC50 in assay [1] stood at 4.77. The same molecule showed an EC50 in assay [2] of 13.5 µM. Moreover, the IC50 in assay [3] is 0.427 µM.
Taken in the same sequence, the figures for `COc1ccccc1CN1C(=O)c2c(c(O)c3nccnc3c2O)C1=O` were 4.81, 3.8 µM and 0.813 µM.
Taken in the same sequence, the figures for `O=C1c2c(c(O)c3nccnc3c2O)C(=O)N1Cc1ccccc1Br` were 4.75, 15.1 µM and 0.631 µM.
Taken in the same sequence, the figures for `COc1ccc(OC)c(CN2C(=O)c3c(c(O)c4nccnc4c3O)C2=O)c1` were 4.73, 4.79 µM and 0.776 µM.
In assay [1], `CN1C(=O)c2c(c(O)c3nccnc3c2O)C1=O` returned a pCC50 below 4.49. Besides, the EC50 in assay [2] is above 32.4 µM. In addition, in assay [3], inhibition was half-maximal at 49 µM (IC50).
`COc1cccc(CN2C(=O)c3c(c(O)c4nccnc4c3O)C2=O)c1OC`: the pCC50 in assay [1] was determined as 4.72. In addition, the EC50 in assay [2] is 4.9 µM. The IC50 in assay [3] was 0.427 µM.
Taken in the same sequence, the figures for `COc1cccc(OC)c1CN1C(=O)c2c(c(O)c3nccnc3c2O)C1=O` were 5.09, 5.37 µM and 2 µM.
As to `O=C1c2c(c(O)c3nccnc3c2O)C(=O)N1C1CCCC1`, in assay [1], the pCC50 is 4.55. The molecule also had an EC50 in assay [2] above 32.4 µM. The IC50 in assay [3] was 10.5 µM.
Take `O=C1c2c(c(O)c3nccnc3c2O)C(=O)N1Cc1cccc(C(F)(F)F)c1`: the negative logarithm of the CC50 (pCC50) in assay [1] stood at 4.77. The same molecule gave an EC50 in assay [2] of 9.77 µM. Also, the IC50 in assay [3] is 0.427 µM.
`Cc1ccc2c(O)c3c(c(O)c2n1)C(=O)N(Cc1cccc(Br)c1)C3=O` came in with a pCC50 in assay [1] of 4.78. This molecule also had an EC50 in assay [2] of 7.59 µM. In assay [3], this molecule had an IC50 of 0.257 µM.
In the case of `O=C1c2c(c(O)c3nccnc3c2O)C(=O)N1c1ccc2c(c1)OCO2`, the pCC50 in assay [1] is below 4.49. In assay [2], the EC50 was above 32.4 µM. In addition, in assay [3], it took 10 µM to reach half-maximal inhibition (IC50).
As to `O=C1c2c(c(O)c3nccnc3c2O)C(=O)N1Cc1cccc(F)c1`, the pCC50 in assay [1] turned out to be 4.77. In addition, in assay [2], the response was half-maximal at 5.37 µM (EC50). For the same molecule, the IC50 in assay [3] was 0.562 µM.
In assay [1], `Cc1ccc(CN2C(=O)c3c(c(O)c4nccnc4c3O)C2=O)cc1` came in with a pCC50 of 4.86. In assay [2], the EC50 was 1.78 µM. Besides, in assay [3], inhibition was half-maximal at 1.58 µM (IC50).
Taken in the same sequence, the figures for `O=C1c2c(c(O)c3nccnc3c2O)C(=O)N1Cc1ccc(OC(F)(F)F)cc1` were 5.6, 1.35 µM and 2.04 µM.
Taken in the same sequence, the figures for `O=C1c2c(c(O)c3nccnc3c2O)C(=O)N1Cc1ccc2c(c1)OCO2` were below 4.49, 3.16 µM and 0.562 µM.
Molecule `CC(C)Oc1ccc(Cc2ccccc2)cc1/C(O)=C/C(=O)C(=O)O` displayed an IC50 in assay [4] of 0.05 µM.
As for `O=S1(=O)CCCCN1c1nc(/C(O)=N/Cc2ccc(F)cc2)c(O)c2ncccc12`, the EC95 in assay [5] stood at 0.1 µM. The molecule further registered an IC50 in assay [4] of 0.01 µM.
As to `O=C1c2c(c(O)c3nnccc3c2O)C(=O)N1Cc1cccc(Br)c1`, the pCC50 in assay [1] is below 4.49. The molecule also gave an EC50 in assay [2] of 21.4 µM. This molecule also had an IC50 in assay [3] of 3.63 µM.
The molecule `O=C1c2c(c(O)c3nccnc3c2O)C(=O)N1Cc1ccc(F)cc1` registered a pCC50 in assay [1] of 4.69. The molecule also showed an EC50 in assay [2] of 1.55 µM. It took 0.417 µM to reach half-maximal inhibition in assay [3] (IC50).
Molecule `O=C1c2c(c(O)c3nccnc3c2O)C(=O)N1Cc1cc(Cl)cc(Cl)c1` had a pCC50 in assay [1] of 4.72. In assay [2], this molecule showed an EC50 of 0.724 µM. Also, inhibition in assay [3] was half-maximal at 0.186 µM (IC50).
Taken in the same sequence, the figures for `O=C1c2c(c(O)c3nccnc3c2O)C(=O)N1Cc1cc(F)cc(F)c1` were below 4.49, 16.6 µM and 0.372 µM.
`C[C@@H](c1ccccc1)N1C(=O)c2c(c(O)c3nccnc3c2O)C1=O` gave a pCC50 in assay [1] of 4.81. Besides, in assay [2], it took 15.1 µM to reach a half-maximal effect (EC50). Besides, the IC50 in assay [3] was 2.04 µM.
Taken in the same sequence, the figures for `O=C1c2c(c(O)c3ncccc3c2O)C(=O)N1Cc1cccc(Br)c1` were 5.21, 3.09 µM and 0.38 µM.
The molecule `O=C1c2c(c(O)c3nccnc3c2O)C(=O)N1Cc1cccc(Cl)c1` registered a pCC50 in assay [1] of 4.73. In assay [2], this molecule had an EC50 of 0.977 µM. This molecule also gave an IC50 in assay [3] of 0.219 µM.
Taken in the same sequence, the figures for `O=C1c2c(c(O)c3nccnc3c2O)C(=O)N1CC1CCCCC1` were 5.19, 3.47 µM and 2.19 µM.
Taken in the same sequence, the figures for `O=C1c2c(c(O)c3nccnc3c2O)C(=O)N1Cc1ccc(-c2ccccc2)cc1` were 5.47, 2.57 µM and 1.45 µM.
As for `O=C1c2c(c(O)c3nccnc3c2O)C(=O)N1Cc1ccc(F)c(Cl)c1`, the pCC50 in assay [1] turned out to be 4.7. Further, the response in assay [2] was half-maximal at 3.09 µM (EC50). In addition, the midpoint of inhibition in assay [3], the IC50, lay at 0.178 µM.
In the case of `C[C@H](c1ccccc1)N1C(=O)c2c(c(O)c3nccnc3c2O)C1=O`, in assay [1], the pCC50 is on record as 4.76. Besides, the EC50 in assay [2] is 10.2 µM. The same molecule had an IC50 in assay [3] of 1.05 µM.
With `O=C1c2c(c(O)c3nccnc3c2O)C(=O)N1Cc1ccncc1`, in assay [1], the pCC50 is below 4.49. This molecule also had an EC50 in assay [2] above 32.4 µM. This molecule also showed an IC50 in assay [3] of 6.76 µM.
Taken in the same sequence, the figures for `O=C1c2c(c(O)c3nccnc3c2O)C(=O)N1C1CCNCC1` were below 4.49, above 32.4 µM and above 100 µM.
For the molecule `O=C1c2c(c(O)c3nccnc3c2O)C(=O)N1Cc1ccc(Cl)cc1`, the pCC50 in assay [1] is 5.58. This molecule also showed an EC50 in assay [2] of 0.269 µM. In assay [3], this molecule showed an IC50 of 0.417 µM.
Taken in the same sequence, the figures for `O=C1c2c(c(O)c3ccccc3c2O)C(=O)N1Cc1ccc(F)cc1` were 4.59, 20 µM and above 100 µM.
Taken in the same sequence, the figures for `O=C1c2c(c(O)c3nccnc3c2O)C(=O)N1Cc1cc(Br)ccc1F` were 5.38, 0.447 µM and 0.355 µM.
Taken in the same sequence, the figures for `O=C1c2c(c(O)c3nccnc3c2O)C(=O)N1Cc1ccc(Br)cc1F` were 5.11, 2.4 µM and 0.437 µM.
In the case of `O=C1c2c(c(O)c3nccnc3c2O)C(=O)N1Cc1ccc(Cl)c(Cl)c1`, in assay [1], the pCC50 worked out at 5.05. This molecule also had an EC50 in assay [2] of 0.912 µM. The molecule also gave an IC50 in assay [3] of 0.112 µM.
Taken in the same sequence, the figures for `O=C1c2c(c(O)c3nccnc3c2O)C(=O)N1Cc1cccc(Br)c1` were 4.49, 7.41 µM and 0.209 µM.
For the molecule `O=C1c2c(c(O)c3nccnc3c2O)C(=O)N1CCc1ccccc1`, the pCC50 in assay [1] is listed as 5.23. Moreover, the midpoint of the response in assay [2], the EC50, lay at 4.9 µM. In assay [3], the IC50 was 2.04 µM.

In general, pCC50 refers to the CC50 on a negative log10 scale, so that one unit is a factor of ten. Broadly, the EC50 is the concentration at which the effect is half-maximal. A higher EC50 goes with weaker potency. The term IC50 denotes the point on the concentration scale where inhibition reaches its midpoint. High values mean lower potency, low ones higher potency. One may read the EC95 as the point of the concentration-response curve where the effect stands at 95%. High values mean weaker potency, low ones greater potency.
